Assay results published in ChEMBL document CHEMBL1134512, “Bicyclic analogues of D-myo-inositol 1,4,5-trisphosphate related to adenophostin A: synthesis and biological activity” (J Med Chem, 2001).

Columns and labels:
[1] = Ratio to Ins(1,4,5)P3, for the effect on [Ca2+] release from the intracellular stores of permealized hepatocytes (ratio greater than 1 denotes greater potency and less than -1 denotes lesser potency); type: functional, Hepatocyte
[2] = Ratio to Ins(1,4,5)P3 was measured(ratio greater than 1 denotes greater affinity and less than -1 denotes lesser affinity)
[3] = Hill coefficient, measured using equilibrium competition binding with [3H]Inositol(1,4,5)P3
Hepatocyte = assay: Hill coefficient for the effect on [Ca2+] release from the intracellular stores of permealized hepatocytes; type: cell-based
Procedure, shortened: (§1)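 Permeabilized rat hepatocytes loaded with 45Ca2+ to steady state (5 min, 37 °C) in cytosol-like medium pH 7.0 with ATP 1.5 mM, creatine phosphate 5 mM, creatine phosphokinase 5 units/mL, FCCP 10 µM. Thapsigargin (1.25 µM) added, agonist 30 s later, store Ca2+ measured by rapid filtration after 60 s. Four-parameter logistic fit gives EC50, Hill slope, maximal release; three experiments.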

Rattus norvegicus [4] = organism: Rattus norvegicus; assay: […] on [Ca2+] release from the intracellular stores of permealized hepatocytes; type: functional; conditions: Hepatocyte; procedure, shortened: as §1
Rattus norvegicus [5] = organism: Rattus norvegicus; assay: Fraction of total [Ca2+] stores released by a maximal concentration of the compound; type: functional; procedure, shortened: as §1
[6] = Binding affinity towards rat liver membrane, measured using equilibrium competition binding with [3H]Inositol(1,4,5)P3

Row | SMILES | Ratio [1] | Ratio [2] | Hill coefficient [3] | Hill coefficient (Hepatocyte) | EC50 (Rattus norvegicus [4]) | Max response (Rattus norvegicus [5]) | Kd [6]
1 | O=P(O)(O)O[C@@H]1[C@H](O)[C@H](O)[C@@H](OP(=O)(O)O)[C@H](OP(=O)(O)O)[C@H]1O [INS(1,4,5)P3] | 1 | 1 | 1.16 | 1.48 | 90 nM | 59% | 4.56 nM
2 | O=P(O)(O)O[C@@H]1CO[C@@H]2[C@H](O)[C@@H](OP(=O)(O)O)[C@H](OP(=O)(O)O)[C@@H](O)[C@@H]2OC1 | -18 | -21 | 1.01 | 2.61 | 1650 nM | 59% | 98 nM
3 | O=P(O)(O)O[C@H]1CO[C@@H]2[C@H](O)[C@@H](OP(=O)(O)O)[C@H](OP(=O)(O)O)[C@@H](O)[C@@H]2OC1 | -14 | -14 | 1.12 | 2.9 | 1230 nM | 59% | 62 nM
4 | Nc1ncnc2c1ncn2[C@@H]1O[C@H](CO)[C@@H](O[C@H]2O[C@H](CO)[C@@H](OP(=O)(O)O)[C@H](OP(=O)(O)O)[C@H]2O)[C@H]1OP(=O)(O)O [ADENOPHOSTIN A] | 9.8 | 8.3 | 1.17 | 2.99 | 9.2 nM | 49% | 0.55 nM
